PAD4 inh: PAD4 (human) enzyme inhibition. recombinant PAD4, RCA probe fluorescence polarization. hit rate 0.41% among 330,000. AID 485272. Q9UM07. inhibition, % at 6.36 µM;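 active means percent inhibition above a cutoff equal to the mean of all tested compounds plus 3 SD, cut at about 15% in these data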
Target sequence (Q9UM07 whole entry, looked up): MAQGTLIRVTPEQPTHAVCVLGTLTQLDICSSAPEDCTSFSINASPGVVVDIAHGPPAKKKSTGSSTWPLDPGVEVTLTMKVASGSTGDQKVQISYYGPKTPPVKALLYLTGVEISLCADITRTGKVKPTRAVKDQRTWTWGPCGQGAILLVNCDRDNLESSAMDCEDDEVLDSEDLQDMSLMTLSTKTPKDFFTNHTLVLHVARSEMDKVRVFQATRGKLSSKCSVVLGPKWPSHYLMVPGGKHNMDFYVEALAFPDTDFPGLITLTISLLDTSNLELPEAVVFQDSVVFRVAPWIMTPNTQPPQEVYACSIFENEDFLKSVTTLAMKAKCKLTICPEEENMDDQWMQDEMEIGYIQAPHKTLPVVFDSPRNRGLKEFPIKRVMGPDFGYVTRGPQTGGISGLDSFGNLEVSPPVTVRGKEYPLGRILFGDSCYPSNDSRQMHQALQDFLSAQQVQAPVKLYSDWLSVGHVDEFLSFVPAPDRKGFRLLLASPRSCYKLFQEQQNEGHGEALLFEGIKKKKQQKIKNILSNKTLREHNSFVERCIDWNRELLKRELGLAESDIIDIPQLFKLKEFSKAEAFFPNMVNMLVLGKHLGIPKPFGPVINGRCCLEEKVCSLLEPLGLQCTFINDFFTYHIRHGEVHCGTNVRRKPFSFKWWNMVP
PME-1 primary: blocks human protein phosphatase methylesterase 1 | Q9Y570 | inhibition, % at 5.9 µM | recombinant PME-1, FP-Rh probe fluorescence polarization | hit rate 0.53% among 320,000 | AID 2130;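 active means inhibition above the campaign mean of all compounds plus 3 SD, cut at about 26% in these data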;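 further: competitive labeling of PME-1 active site by serine hydrolase directed probe; inhibitors block probe labeling so polarization falls and inhibition rises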
Fam108B counter: Fam108B inhibition, counter-screen for RBBP9 inhibitors; AID 1947; hit rate 0.33% among 300,000; inhibition, % at 9.51 µM; recombinant Fam108B, FP-Rh probe fluorescence polarization;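 active means inhibition above the screen mean inhibition plus 3 SD, computed separately per campaign, cut at about 18% in these data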;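 further: inhibitors lower polarization as less probe binds the enzyme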
LYPLA2 counter: blocks human lysophospholipase 2, a PME1 counter-screen; recombinant LYPLA2, FP-Rh probe fluorescence polarization; inhibition, % at 5.9 µM; O95372; hit rate 0.38% among 320,000;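 active means inhibition above the screen-wide mean plus 3 SD, limit set per campaign, cut at about 26% in these data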
RBBP9 inh: blocks human serine hydrolase RBBP9. inhibition, % at 7.94 µM. hit rate 0.2% among 220,000. recombinant RBBP9, FP-Rh probe fluorescence polarization;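 active means inhibition above the campaign mean of all tested compounds plus 3 SD, cut at about 14% in these data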
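Assay system: recombinant human RBBP9; Reagent: Serine-hydrolase probe FP-Rh, 375 nM pre-mixing; Doses: 7.94 µM single dose, 0.794% DMSO; Incubation: 30 min then 45 min, 25 °C; Detection: fluorescence polarization (mP), excitation 525 nm, emission 598 nm; Evaluation: percent inhibition from mP, scaled between DMSO and no-protein wells.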
LYPLA1 inh: counter-screen for PME1 inhibitors: inhibitors of human LYPLA1; O75608; recombinant LYPLA1, FP-Rh probe fluorescence polarization; inhibition, % at 5.9 µM; hit rate 0.16% among 320,000; AID 2174;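 active means inhibition above the mean of all tested compounds plus 3 SD, set per campaign, cut at about 14% in these data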;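 further: inhibitors block serine hydrolase probe labeling of LYPLA1 so polarization falls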
Hits are given with their value; i = inactive; nt = no result shown. A selection: hits, their analogues and other compounds. The true share with any hit is near 1.3%.

SMILES	PAD4 inh	PME-1 primary	Fam108B counter	LYPLA2 counter	RBBP9 inh	LYPLA1 inh
O=C(O)c1cc(O)c2c(c1)[C@H]([C@H]1c3cc(C(=O)O)cc(O)c3C(=O)c3c(O[C@@H]4O[C@H](CO)[C@@H](O)[C@H](O)[C@H]4O)cccc31)c1cccc(OC3O[C@H](CO)[C@@H](O)[C@H](O)[C@H]3O)c1C2=O (some centres not stated)	i	71.1	96.5	75.0	nt	i
O=C(/C=C1\NC2(CCCC2)Cc2ccccc21)C(=O)N/N=C/c1ccc(O)c(O)c1	i	32	i	i	i	i
Cc1ccc(CC(=O)N2CCN(S(=O)(=O)c3ccccc3)CC2)cc1C	i	i	i	i	nt	i
COC(=O)c1ccccc1NC(=O)CSc1nc(C)cc(C)n1	i	i	i	i	i	i
COc1cc(Cl)ccc1OCc1cc(C(=O)N(C)CC2CCCCO2)no1 (configuration not stated)	i	i	i	i	nt	i
Nc1c(C(=O)Nc2ccccc2F)sc2nc(-c3ccco3)ccc12	i	36.5	i	i	i	i
CCOC(=O)c1ccc(Nc2nc(N)c3cc(OC)c(OC)cc3n2)cc1	i	27.0	i	i	nt	i
COc1cc(-n2nc(C)c3c2OC(N)=C(C#N)C3c2ccccc2)c(Cl)c(Br)c1O (configuration not stated)	26	i	i	i	i	i
Cc1ccc(NC(=O)CN2C(=O)S/C(=C/c3ccncc3)C2=O)cc1	i	i	i	i	nt	i
COc1ccc(-c2cnnc(N/N=C/c3ccc(O)c(O)c3)n2)cc1	i	29.0	i	i	i	i
O=C1NN(c2ccc(Cl)c(Cl)c2)C(=O)/C1=C/c1cccc(OC(=O)c2cccs2)c1	i	37.0	i	i	i	i
CC(C)n1c(SCC(=O)Nc2ccc(N3CCOCC3)cc2)nnc1-c1ccco1	i	i	i	i	nt	i
Cc1ccc(S(=O)(=O)Cn2nnnc2C(C(C)C)N2CCC(O)CC2)cc1 (configuration not stated)	i	i	i	i	nt	i
CC(=O)NC(Cc1cccc(C)c1)C(=O)NC1CCN(C(=O)c2ccc([N+](=O)[O-])cc2)CC1 (configuration not stated)	i	i	i	i	i	i
O=C(NNC(=O)c1cc2cc(Br)ccc2oc1=O)c1ccc(O)cc1O	i	34.3	i	i	i	i
COc1cc(/C=N/NC(=O)C(Cc2c[nH]c3ccccc23)NC(=O)OCc2ccccc2)cc([N+](=O)[O-])c1O (configuration not stated)	i	29.3	i	i	i	i
O=C(CN1CCN(c2ccc(Cl)cc2)CC1)NCc1ccccc1	i	i	i	i	i	i
COc1ccc(C(=O)COc2nc(C)cc(C)c2C#N)cc1	i	i	i	i	i	i
Nc1ccc(C(=O)O)cc1	i	i	i	i	nt	i
Cc1ccc(S(=O)(=O)N2CCN(C(=O)CSc3ncn[nH]3)CC2)c(C)c1	i	i	i	i	nt	i
COc1cc(NC(=O)CSc2nnc(-c3cc(C)on3)o2)cc(OC)c1	i	i	i	i	nt	i
CCOC(=O)Cc1csc(NC(=O)c2sc3nc4ccc(C)cc4cc3c2N)n1	i	58.0	i	i	i	i
CCOC(=O)N1CCN(C(=O)c2ccc3nc(SCc4ccc(F)cc4)n(C)c3c2)CC1	i	i	i	28.2	i	i
COc1ccc(/C=N/Nc2snc(SC)c2C#N)cc1OC	i	39.7	i	i	i	i
CCc1nnc(NC(=O)c2sc3nc4cc(C)ccc4cc3c2N)s1	i	32.0	i	i	i	i
SMILES	PAD4 inh	PME-1 primary	Fam108B counter	LYPLA2 counter	RBBP9 inh	LYPLA1 inh
COc1cc(/C=N/N(c2ccccc2)c2ccccc2)ccc1O	i	i	i	i	nt	i
CC(=O)n1c(=O)oc2ccccc21	i	i	i	i	nt	i
C/C(=C\c1ccc2c(c1)OCO2)C1Nc2cccc3cccc(c23)N1	i	37.4	nt	i	nt	i
CC(=O)Nc1cccc(C(=O)Nc2ccccc2C(=O)O)c1	i	i	i	i	i	i
O=C(COc1ccccc1)N1CCN(c2ccc([N+](=O)[O-])c(N3CCCCC3)c2)CC1	i	i	i	i	i	i
CCn1c2ccccc2c2cc(NC(=O)c3ccc(C)c([N+](=O)[O-])c3)ccc21	i	36.5	i	i	i	i
Nc1ccccc1C(O)(Cc1ccccc1)c1ccccc1 (configuration not stated)	i	i	i	i	nt	i
Cc1ccc(-c2nc(Nc3ccccc3)n[nH]2)cc1	i	40.8	i	i	i	i
O=C(Nc1ccc(Cl)cc1)N1CCN(Cc2ccc3c(c2)OCO3)CC1	i	i	i	i	i	i
CC(C)c1onc(C(=O)NCc2ccccc2)c1[N+](=O)[O-]	i	i	i	i	i	i
C#CCOCCOCCOCCNc1nc(N2CCN(C(=O)CCCCCCCCCCNC(=O)[C@H]([C@@H](C)CC)n3cc(CCCCN=C(N)N)nn3)CC2)nc(N2CCN(C(=O)CCCCCCCCCCNC(=O)[C@H]([C@@H](C)CC)n3cc(CCCCN=C(N)N)nn3)CC2)n1	i	i	i	32.7	nt	i
CC(=O)c1ccc(N2CCC(c3cc(-c4ccc(Cl)cc4)n[nH]3)CC2)c([N+](=O)[O-])c1	i	i	i	i	i	i
O=C(Nc1ccc(Cl)cc1)Nc1ccc(Cl)c(Cl)c1	i	i	nt	i	nt	i
Cc1[nH]n(-c2ccccc2)c(=O)c1C(c1ccc(O)c([N+](=O)[O-])c1)c1c(C)[nH]n(-c2ccccc2)c1=O	57	i	i	i	i	i
O=S(=O)(O)c1nc2ccccc2n1Cc1cccc2ccccc12	i	i	i	i	i	i
Cc1cc(C)c2[nH]c(O)c(N=NC(=O)c3cc4c(s3)CCCC4)c2c1	i	26.4	i	i	i	i
Cn1c(=O)c2c(nc(CN3CCN(C(c4ccccc4)c4ccccc4)CC3)n2CCCO)n(C)c1=O	i	29.9	i	i	nt	i
COc1ccc2c(c1)sc(N)[n+]2Cc1cc(C)cc2cccnc12	i	i	i	i	i	i
CCOc1ccccc1/C=C(\C#N)C(=O)Nc1cccc(C(=O)O)c1	i	142.3	i	i	i	i
COCCn1c(=NC(=O)c2ccc(S(=O)(=O)N3CCc4ccccc4C3)cc2)sc2cc(S(N)(=O)=O)ccc21	i	i	i	i	i	i
CC12CCC(=O)N1C(C(=O)NNC(=O)c1ccc(Cl)cc1)CS2 (configuration not stated)	i	i	nt	i	nt	i
CC(=O)N1CCN(c2ccc(NC(=S)NC(=O)COc3ccc(C(C)(C)C)cc3)cc2)CC1	i	39.9	i	i	i	i
CCOc1ccc2c(c1)sc(N)[n+]2Cc1cc(C)cc2cccnc12	i	i	i	35	i	i
COc1cc2c(C#N)c(N3CCc4ccccc4C3)nc(N)c2c(N)n1	i	38.7	i	i	i	i
COC(=O)c1ccc(Sc2ccccc2NS(=O)(=O)c2ccc(C)cc2)nc1	i	28.9	i	i	i	i
CCOC(=O)/C(=C\C=C\N1CCOCC1)C(C)=O	i	i	i	i	i	i

Source: PubChem
